Experimental findings from ChEMBL document CHEMBL4842371 (J Med Chem, 2021) are described below.

The target of data set [1] is T1, 5-hydroxytryptamine receptor 3A (Cavia porcellus) (UniProt O70212).
T1 sequence (whole entry): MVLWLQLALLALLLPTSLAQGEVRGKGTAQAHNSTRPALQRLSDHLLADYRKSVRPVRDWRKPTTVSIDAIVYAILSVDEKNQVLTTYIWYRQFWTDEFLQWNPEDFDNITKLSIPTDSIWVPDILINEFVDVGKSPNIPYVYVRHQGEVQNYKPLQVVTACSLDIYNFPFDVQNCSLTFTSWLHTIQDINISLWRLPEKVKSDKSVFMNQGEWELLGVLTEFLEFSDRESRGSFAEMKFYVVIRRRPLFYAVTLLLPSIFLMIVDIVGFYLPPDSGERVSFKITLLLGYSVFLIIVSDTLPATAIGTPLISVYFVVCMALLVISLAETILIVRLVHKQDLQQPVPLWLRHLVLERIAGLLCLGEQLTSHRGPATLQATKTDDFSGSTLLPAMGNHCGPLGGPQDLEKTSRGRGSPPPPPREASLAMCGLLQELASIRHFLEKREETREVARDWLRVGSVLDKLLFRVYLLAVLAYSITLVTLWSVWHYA
The note with it: Ileum, filed as antagonist.

Data set [2] has as its target CYP2C9 (Homo sapiens, UniProt P11712). In words: Inhibition of CYP2C9 (unknown origin) at 10 uM relative to control. It counts as ADME. The procedure, abridged:
(§1)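 CYP isoenzyme inhibition is measured at 10 μM compound. Result is given as % inhibition.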

The target in data set [3] is CYP2D6 (Homo sapiens, UniProt P10635). In words: Inhibition of CYP2D6 (unknown origin) at 10 uM relative to control. It counts as ADME. The procedure, abridged:
as §1

Chain of CYP2D6 (P10635 whole entry): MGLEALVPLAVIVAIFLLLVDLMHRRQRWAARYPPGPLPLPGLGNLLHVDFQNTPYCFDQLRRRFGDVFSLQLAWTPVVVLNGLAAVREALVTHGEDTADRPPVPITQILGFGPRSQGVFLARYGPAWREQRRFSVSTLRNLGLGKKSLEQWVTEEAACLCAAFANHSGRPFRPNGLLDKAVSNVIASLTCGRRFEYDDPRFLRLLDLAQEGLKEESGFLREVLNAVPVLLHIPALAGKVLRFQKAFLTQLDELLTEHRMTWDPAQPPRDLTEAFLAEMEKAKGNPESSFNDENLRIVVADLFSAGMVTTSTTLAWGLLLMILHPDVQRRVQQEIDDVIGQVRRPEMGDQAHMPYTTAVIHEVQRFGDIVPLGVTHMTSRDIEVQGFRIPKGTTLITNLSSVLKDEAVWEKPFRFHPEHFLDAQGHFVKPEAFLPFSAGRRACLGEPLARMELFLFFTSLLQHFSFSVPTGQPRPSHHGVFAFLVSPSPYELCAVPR
Chain of CYP2C9 (P11712 whole entry): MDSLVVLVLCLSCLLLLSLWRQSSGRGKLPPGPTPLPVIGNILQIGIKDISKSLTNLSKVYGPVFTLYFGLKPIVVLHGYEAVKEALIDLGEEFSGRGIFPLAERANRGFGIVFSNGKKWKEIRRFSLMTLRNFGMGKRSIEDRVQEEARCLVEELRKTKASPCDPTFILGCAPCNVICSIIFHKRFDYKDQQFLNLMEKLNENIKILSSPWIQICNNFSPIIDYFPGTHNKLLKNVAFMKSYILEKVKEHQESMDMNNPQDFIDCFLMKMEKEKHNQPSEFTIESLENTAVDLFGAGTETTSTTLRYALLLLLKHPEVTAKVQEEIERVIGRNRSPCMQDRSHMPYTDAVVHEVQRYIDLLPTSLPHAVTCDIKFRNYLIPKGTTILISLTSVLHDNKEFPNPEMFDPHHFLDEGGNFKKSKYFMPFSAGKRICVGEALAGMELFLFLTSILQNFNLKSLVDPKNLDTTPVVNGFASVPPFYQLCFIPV

`Cc1nccn1CC1CCc2c(c3ccccc3n2C)C1=O` (stereo not drawn): the pD2 in data set [1] was found to be 6.43.
For orientation: inhibition means how much of the control response was suppressed. Consider `O=S(=O)(c1cccc(F)c1)n1ccc2c(N3CCNCC3)nc3ccccc3c21`, for which the inhibition at 10 µM in data set [2] and in data set [3] was under 25% each time.
